Test results taken from ChEMBL document CHEMBL4219124, “Alleviating CYP and hERG liabilities by structure optimization of dihydrofuran-fused tricyclic benzo[d]imidazole series - Potent, selective and orally efficacious microsomal prostaglandin E synthase-1 (mPGES-1) inhibitors: Part-2” (Bioorg Med Chem Lett, 2018).

Tests used:
[1] = Tmax in cynomolgus monkey at 10 mg/kg, po; assay type: ADME, organism-based, Macaca fascicularis; details: in vivo
Procedure, shortened: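 Tmax from oral 10 mg/kg dosing. Rat: male Sprague-Dawley, 0.5% MC suspension, n = 3. Guinea pig: 20% NMP + 0.5% MC suspension, n = 3. Dog and monkey: 2.5 μL/mL Tween 80 + 0.5% MC suspension.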

[2] = AUC (0 to 24 hrs) in Sprague-Dawley rat at 10 mg/kg, po; assay type: ADME, organism-based; design: dose 10 mg/kg, time < 24 hr, route oral; details: in vivo
Procedure, shortened: (§1)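 Single oral dose of 10 mg/kg. Cmax and AUC0-24 taken from the oral arm. Rat: male Sprague-Dawley, dosed in 0.5% methylcellulose suspension, mean ± SD (n = 3). Guinea pig: 20% NMP + 0.5% MC suspension, mean ± SD (n = 3). Dog and cynomolgus monkey: 2.5 μL/mL Tween 80 + 0.5 (w/v) MC suspension.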

[3] = Half life in cynomolgus monkey at 10 mg/kg, po; assay type: ADME, organism-based, Macaca fascicularis; details: in vivo
Procedure, shortened: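 Half-life calculated from plasma profiles after oral dosing at 10 mg/kg. Rat: male Sprague-Dawley, 0.5% methylcellulose suspension, n = 3. Dog and cynomolgus monkey: Tween 80 (2.5 μL/mL) + 0.5 (w/v) MC suspension.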

[4] = Metabolic stability in rat liver microsomes assessed as parent compound remaining at 1 uM after 60 mins in presence of NADPH by LC-MS/MS analysis; assay type: ADME, microsome; details: read-out: Stability
Procedure, shortened: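 Compound incubated 60 min at 37 °C with human, rat or guinea pig liver microsomes; percent parent remaining, triplicates.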

[5] = molecular target: T1, Thromboxane-A synthase (Homo sapiens) (UniProt P24557); assay: Inhibition of TXAS (unknown origin) at 10 uM relative to control
T1 sequence (whole entry): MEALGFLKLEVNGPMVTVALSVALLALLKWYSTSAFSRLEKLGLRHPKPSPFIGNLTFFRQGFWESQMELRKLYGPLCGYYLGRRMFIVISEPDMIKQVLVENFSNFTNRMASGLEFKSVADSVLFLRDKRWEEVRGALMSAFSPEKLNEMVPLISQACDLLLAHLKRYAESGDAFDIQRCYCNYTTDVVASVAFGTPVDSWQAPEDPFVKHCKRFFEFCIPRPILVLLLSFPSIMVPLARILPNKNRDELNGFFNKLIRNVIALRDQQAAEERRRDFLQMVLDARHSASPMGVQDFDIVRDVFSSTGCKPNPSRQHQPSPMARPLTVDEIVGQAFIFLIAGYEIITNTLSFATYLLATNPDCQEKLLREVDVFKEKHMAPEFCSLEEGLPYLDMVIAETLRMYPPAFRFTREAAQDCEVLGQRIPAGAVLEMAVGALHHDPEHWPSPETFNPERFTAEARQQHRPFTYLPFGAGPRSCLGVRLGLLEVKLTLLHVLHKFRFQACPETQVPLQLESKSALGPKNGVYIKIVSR
Procedure, shortened: (§2)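 Selectivity panel against other prostanoid-pathway enzymes. % inhibition values are means of at least two experiments, each in duplicate.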

CYP1A2 = molecular target: T2, CYP1A2 (Homo sapiens, UniProt P05177); assay: Inhibition of CYP1A2 in human liver microsomes at 10 uM after 20 mins in presence of NADPH by LC-MS/MS analysis; assay type: ADME
T2 sequence (P05177 whole entry): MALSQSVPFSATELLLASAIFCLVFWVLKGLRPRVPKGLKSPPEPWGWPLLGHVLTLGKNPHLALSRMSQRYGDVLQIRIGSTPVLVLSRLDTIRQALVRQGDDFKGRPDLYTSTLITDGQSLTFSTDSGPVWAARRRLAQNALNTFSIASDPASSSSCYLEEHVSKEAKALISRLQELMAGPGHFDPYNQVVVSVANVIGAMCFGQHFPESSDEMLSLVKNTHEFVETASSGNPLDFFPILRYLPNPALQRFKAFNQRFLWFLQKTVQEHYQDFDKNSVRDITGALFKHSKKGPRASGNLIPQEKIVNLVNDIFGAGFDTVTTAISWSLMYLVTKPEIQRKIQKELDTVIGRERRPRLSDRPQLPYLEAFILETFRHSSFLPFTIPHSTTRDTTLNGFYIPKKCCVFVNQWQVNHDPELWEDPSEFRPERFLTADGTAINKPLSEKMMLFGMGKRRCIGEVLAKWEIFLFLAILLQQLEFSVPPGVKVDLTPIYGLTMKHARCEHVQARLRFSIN
Procedure, shortened: (§3)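 Percent inhibition of each CYP isoform by test compound at 10 µM, compared with a no-inhibitor control. Run in triplicate.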

CYP2D6 = CYP2D6 (Homo sapiens, UniProt P10635); assay: Inhibition of CYP2D6 in human liver microsomes at 10 uM after 20 mins in presence of NADPH by LC-MS/MS analysis; assay type: ADME; details: liver microsomes; procedure, shortened: as §3
CYP2D6, sequence (P10635 whole entry): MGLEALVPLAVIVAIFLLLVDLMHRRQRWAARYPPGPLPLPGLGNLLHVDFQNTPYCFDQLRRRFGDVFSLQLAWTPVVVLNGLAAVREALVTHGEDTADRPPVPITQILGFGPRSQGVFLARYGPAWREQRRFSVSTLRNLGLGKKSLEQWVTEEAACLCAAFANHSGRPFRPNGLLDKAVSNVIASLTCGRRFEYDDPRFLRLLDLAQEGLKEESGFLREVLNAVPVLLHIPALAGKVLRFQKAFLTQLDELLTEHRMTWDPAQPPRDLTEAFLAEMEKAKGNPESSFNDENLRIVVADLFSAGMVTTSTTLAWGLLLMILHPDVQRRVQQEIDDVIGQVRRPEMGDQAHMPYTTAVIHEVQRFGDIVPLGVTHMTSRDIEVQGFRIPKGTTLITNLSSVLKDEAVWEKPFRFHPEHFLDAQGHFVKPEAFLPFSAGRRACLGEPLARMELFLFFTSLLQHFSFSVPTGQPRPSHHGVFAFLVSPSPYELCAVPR

[6] = molecular target: Hematopoietic prostaglandin D synthase (Homo sapiens) (UniProt O60760); assay: Inhibition of PGDS (unknown origin) at 10 uM relative to control; procedure, shortened: as §2
Hematopoietic prostaglandin D synthase (Homo sapiens), sequence (O60760 whole entry): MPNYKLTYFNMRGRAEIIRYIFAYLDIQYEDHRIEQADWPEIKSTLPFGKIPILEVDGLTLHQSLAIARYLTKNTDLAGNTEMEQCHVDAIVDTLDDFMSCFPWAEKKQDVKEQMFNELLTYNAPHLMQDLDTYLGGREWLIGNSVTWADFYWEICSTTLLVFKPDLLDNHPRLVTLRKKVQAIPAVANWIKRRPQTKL

[7] = Inhibition of mPGES1 in guinea pig whole blood assessed as reduction in LPS-induced PGE2 production measured after 20 to 24 hrs; details: Cavia porcellus
Procedure, shortened: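 Guinea pig whole blood stimulated with LPS. […] At least two experiments, each in duplicate.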

Prostaglandin E synthase = molecular target: T3, Prostaglandin E synthase (Canis lupus familiaris, UniProt A0SYQ0); assay: Inhibition of mPGES1 in dog whole blood assessed as reduction in LPS-induced PGE2 production measured after 20 to 24 hrs
T3 sequence (A0SYQ0 whole entry): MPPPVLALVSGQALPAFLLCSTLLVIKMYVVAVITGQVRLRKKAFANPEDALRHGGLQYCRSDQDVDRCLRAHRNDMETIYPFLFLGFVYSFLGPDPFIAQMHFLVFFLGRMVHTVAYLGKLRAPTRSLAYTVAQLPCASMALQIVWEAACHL
Procedure, shortened: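 Dog whole blood stimulated with LPS. […] At least two experiments, each in duplicate; run by an external contract lab.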

[8] = molecular target: T4, Prostaglandin E synthase (Macaca fascicularis) (UniProt Q6PWL6); assay: Inhibition of mPGES1 in rhesus monkey whole blood assessed as reduction in LPS-induced PGE2 production at 10 uM measured after 20 to 24 hrs relative to control; details: Macaca mulatta
T4 sequence (whole entry): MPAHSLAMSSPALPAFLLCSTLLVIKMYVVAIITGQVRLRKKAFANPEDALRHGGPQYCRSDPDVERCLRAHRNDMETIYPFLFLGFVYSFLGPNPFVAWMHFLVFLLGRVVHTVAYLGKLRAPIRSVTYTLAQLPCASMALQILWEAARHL
Procedure, shortened: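 Rhesus monkey whole blood stimulated with LPS; PGE2 inhibition measured relative to vehicle control […]. At least two experiments, each in duplicate; run by an external contract lab.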

[9] = Cmax in cynomolgus monkey at 10 mg/kg, po; assay type: ADME, organism-based, Macaca fascicularis; design: dose 10 mg/kg, route oral; details: in vivo; procedure, shortened: as §1
[10] = test system: Prostaglandin F synthase (Homo sapiens); assay: Inhibition of human PGF synthase assessed as decrease in PGF2alpha production at 10 uM relative to control
[11] = molecular target: Prostaglandin F synthase (Homo sapiens); assay: Inhibition of human PGF synthase assessed as decrease in PGF2alpha production

Tmax [1] | AUC(0-t) at 24 h [2] | half-life [3] | remaining at 1 h, 1 µM [4] | inhibition [5] | inhibition at 20 min, 10 µM (CYP1A2) | inhibition at 20 min, 10 µM (CYP2D6) | inhibition [6] | IC50 [7] | IC50 (Prostaglandin E synthase) | inhibition [8] | Cmax [9] | inhibition [10] | IC50 [11] | SMILES
12 h | 2580 ng·h/mL | 12 h | 97% | 0.87% | 24% | -2% | 19.5% | 340 nM | 3030 nM | 48.2% | 499 ng/mL | 17.9% | – | Cc1cccc(Cl)c1Nc1nc2cc(C(=O)Nc3cc(C(F)(F)F)ccc3F)c3c(c2[nH]1)CC(C)(C)O3
– | – | – | 87% | 17.2% | 28% | 14% | 27.6% | 222 nM | – | – | – | – | – | Cc1cccc(Cl)c1Nc1nc2cc(C(=O)Nc3cc(C(F)F)ccc3F)c3c(c2[nH]1)CC(C)(C)O3
– | – | – | 89% | 22.1% | 5% | 29% | 16.5% | 188 nM | – | – | – | 61.4% | 3180 nM | Cn1c(Nc2c(F)cccc2Cl)nc2cc(C(=O)Nc3cccc(C(F)(F)F)c3)c3c(c21)CC(C)(C)O3
– | – | – | 96% | 4.6% | 22% | 12% | 5.8% | 204 nM | – | – | – | 99.2% | 2470 nM | CC1(C)Cc2c(c(C(=O)Nc3cc(C(F)(F)F)ccc3F)cc3nc(Nc4c(F)cccc4Cl)[nH]c23)O1
24 h | 11000 ng·h/mL | 6.45 h | 91% | 25.5% | -6% | 19% | 0% | 465 nM | 6220 nM | 50.4% | 680 ng/mL | 100% | 2320 nM | CC1(C)Cc2c(c(C(=O)Nc3ccc(F)c(C(F)(F)F)c3)cc3nc(Nc4c(F)cccc4Cl)[nH]c23)O1
6 h | 4020 ng·h/mL | 5.3 h | 88% | 1.3% | 4% | 9% | 15.1% | 259 nM | 3540 nM | 37% | 323 ng/mL | 15.4% | – | CC1(C)Cc2c(c(C(=O)Nc3ccc(C(F)(F)F)cn3)cc3nc(Nc4c(Cl)cccc4Cl)[nH]c23)O1
